KCNQ1 block = blocks the human KCNQ1 potassium channel; actives 1.3% (n = 310,000); B-score at 10 µM; CHO-K1 KCNQ1, FluxOR thallium flux fluorescence; active compounds read high; P51787;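 active means compounds whose thallium flux B-score, printed positive for inhibition, exceeds three library SD while starting fluorescence stays within three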;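 further: channel opened by potassium depolarization with thallium stimulus after 20 min compound exposure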
KCNQ1 pot = human KCNQ1 channel potentiation or activation; P51787; CHO-K1 KCNQ1, thallium flux FluxOR fluorescence; active compounds read high; B-score at 10 µM; actives 0.35% (n = 310,000);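 active means fluorescence ratio B-score, a plate-corrected score, at least three library SD, with initial intensity B-score within 5 SD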
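System: Stable KCNQ1 CHO-K1 line | Incubation: 90 min dye loading and 20 min compound exposure, both at room temperature | Measure: Ratio B score | Medium: Assay buffer for compound exposure, DMSO matched across wells | Compound dosing: Single-concentration screen | Probe or stimulus: K+/Tl+ depolarizing stimulus | Measured by: Kinetic FluxOR fluorescence, 10 s baseline plus 110 s post-stimulus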
hERG protect = hERG (human) protection from proarrhythmic block. activation (rescue from dofetilide block), less the hit threshold, % at 10 µM. Q12809. actives 0.51% (n = 310,000). CHO-hERG, FluxOR thallium flux, dofetilide IC70 present;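 active means activation above the mean of controls blocked by dofetilide plus 5 SD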;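 further: thallium influx through hERG after potassium depolarization seen as dye fluorescence rise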
Target sequence (Q12809 whole entry, looked up): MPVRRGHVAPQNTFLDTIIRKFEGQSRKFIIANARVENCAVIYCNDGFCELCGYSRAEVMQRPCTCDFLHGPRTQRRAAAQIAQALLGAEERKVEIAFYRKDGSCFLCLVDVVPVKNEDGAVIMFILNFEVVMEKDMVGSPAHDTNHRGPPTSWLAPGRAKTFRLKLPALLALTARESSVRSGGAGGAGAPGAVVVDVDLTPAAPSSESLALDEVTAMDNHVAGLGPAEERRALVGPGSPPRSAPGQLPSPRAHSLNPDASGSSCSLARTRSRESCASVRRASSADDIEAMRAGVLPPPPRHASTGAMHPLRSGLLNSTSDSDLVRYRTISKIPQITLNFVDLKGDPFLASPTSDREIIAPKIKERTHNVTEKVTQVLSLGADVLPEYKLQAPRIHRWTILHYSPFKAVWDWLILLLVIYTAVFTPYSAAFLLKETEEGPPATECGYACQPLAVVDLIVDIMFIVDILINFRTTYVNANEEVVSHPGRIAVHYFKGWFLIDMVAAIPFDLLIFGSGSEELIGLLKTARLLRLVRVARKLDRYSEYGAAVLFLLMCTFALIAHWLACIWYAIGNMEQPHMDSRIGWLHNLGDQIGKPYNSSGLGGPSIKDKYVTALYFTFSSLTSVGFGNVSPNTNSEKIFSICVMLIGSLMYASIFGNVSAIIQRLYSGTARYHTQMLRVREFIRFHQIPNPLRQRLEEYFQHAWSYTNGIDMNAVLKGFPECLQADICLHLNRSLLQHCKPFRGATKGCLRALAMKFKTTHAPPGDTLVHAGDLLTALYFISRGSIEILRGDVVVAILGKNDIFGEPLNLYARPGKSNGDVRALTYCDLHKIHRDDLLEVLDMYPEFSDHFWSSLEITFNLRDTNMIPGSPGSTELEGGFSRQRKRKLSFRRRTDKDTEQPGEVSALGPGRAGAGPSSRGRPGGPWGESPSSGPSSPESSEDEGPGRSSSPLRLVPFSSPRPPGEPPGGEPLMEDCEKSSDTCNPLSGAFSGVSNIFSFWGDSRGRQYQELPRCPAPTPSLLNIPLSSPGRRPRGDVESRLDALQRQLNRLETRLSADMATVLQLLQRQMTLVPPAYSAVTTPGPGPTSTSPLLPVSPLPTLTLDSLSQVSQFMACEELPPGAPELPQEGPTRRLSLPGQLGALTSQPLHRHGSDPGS
Kir21 inh = Kir2.1 (mouse) channel inhibition | HEK293-Kir2.1, FluxOR thallium flux fluorescence; active compounds read low | actives 0.85% (n = 310,000) | B-score at 10 µM;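 active means fluorescence ratio B-score at or below minus 3 SD of library scores, with starting-brightness B-score within 2 SD, cut at about -4.2 in these data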;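 further: channel flux triggered by added potassium and thallium sulfate stimulus; B-score of peak minus minimum fluorescence over baseline after thallium stimulus; more negative B-score means stronger Kir2.1 block with less thallium influx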
KCNK3 inh = human KCNK3 channel inhibition, primary screen. B-score at 10 µM. actives 0.84% (n = 340,000). CHO-KCNK3 thallium flux, FluxOR fluorescence; active compounds read low. AID 602410. O14649;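 active means B-score under library mean minus 4 SD, starting fluorescence ratio at most library mean plus 5 SD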;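 further: more negative B-score means stronger inhibition of thallium flux through KCNK3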
KCNK9 inh = inhibitors of human KCNK9 two-pore domain potassium channel | HEK293 KCNK9, FluxOR thallium flux fluorescence; active compounds read low | B-score at 10 µM | actives 1.2% (n = 310,000) | AID 488922;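 active means ratio B-score over 3 SD below the library mean, with starting fluorescence within 5 SD of its mean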;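 further: negative B-score means less thallium flux so channel inhibition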
KCNK9 inh conf = human KCNK9 inhibitor confirmation. HEK293 KCNK9 cells, FluxOR thallium flux fluorescence. actives 43% (n = 4,900). shares compounds with KCNK9 inh. inhibition, % at 10 µM. AID 492992;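 active means thallium signal inhibited by more than 5 SD of the compound-free buffer control wells, on both duplicate plates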
Kir21 sel = selectivity of KCNK9 modulators against mouse Kir2.1; AID 492993; Kir2.1 cells, FluxOR thallium flux fluorescence; shares compounds with KCNK9 inh; actives 4% (n = 4,900); inhibition, % at 10 µM;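 active means thallium signal drop more than 5 SD beyond the mean of the no-compound control wells, seen in both duplicate plates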;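 further: signal is fluorescence rise after thallium addition divided by baseline fluorescence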
KCNK9 uninduced = second check of KCNK9 modulator effects in non-induced HEK293 cells. shares compounds with KCNK9 inh. FluxOR thallium flux. inhibition, % at 10 µM. actives 40% (n = 4,900);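 active means thallium signal drop beyond 5 SD of the untreated control mean, on both duplicate plates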
KCNK3 inh conf = confirmation of human KCNK3 two-pore domain potassium channel inhibitors | shares compounds with KCNK3 inh | CHO-KCNK3 thallium flux, FluxOR fluorescence; 0% buffer, 100% carvedilol maximal block | ratio percent of control, % at 10 µM | actives 99% (n = 2,400) | AID 651638;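 active means ratio percent of control, averaged over triplicates, above buffer control mean plus 5 SD, cut at about 64% in these data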;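 further: ratio is the fluorescence rise from min to max over baseline after thallium stimulus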
KCNK3 uninduced = activity in cells without induced KCNK3 expression; shares compounds with KCNK3 inh; non-induced KCNK3 parental cells, FluxOR thallium flux; active compounds read low; thallium flux ratio (lower = more inhibition) at 10 µM; actives 40% (n = 2,400);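 active means thallium flux ratio, averaged over three wells, more than 5 SD below the buffer control mean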;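 further: host cells are CHO cells without KCNK3 induction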
Of the large screens only hits and unclear results are named; the others gave an inactive call (follow-up assays come after a bar, where shown). Only some compounds are listed: those with a hit (about 3.7% of all), similar ones and a draw of the others.

COc1ccc(NC(=O)/C(C#N)=C\c2ccc(N3CCOCC3)o2)cc1	KCNQ1 block 10, KCNK3 inh -12, KCNK9 inh -8.7 | KCNK9 inh conf 48% | Kir21 sel 36% | KCNK9 uninduced 76% | KCNK3 inh conf 132 | KCNK3 uninduced 0.091
Cc1cccc(C)c1NC(=O)c1ccc(-c2ccc(Cl)cc2Cl)o1	KCNQ1 block 7, KCNK3 inh -9, KCNK9 inh -16 | KCNK9 inh conf 51% | Kir21 sel inactive | KCNK9 uninduced 38% | KCNK3 inh conf 130 | KCNK3 uninduced 0.14
O=C(NNC(=O)c1ccccc1O)c1ccc(Cl)c(S(=O)(=O)N2CCc3ccccc32)c1	KCNQ1 block 14, KCNK3 inh -14, KCNK9 inh -9.7 | KCNK9 inh conf 32% | Kir21 sel inactive | KCNK9 uninduced inactive | KCNK3 inh conf 116 | KCNK3 uninduced 0.14
C=CCn1c(SCc2csc(C)n2)nc2sc3c(c2c1=O)CCC(C)C3 (stereo not drawn)	none | KCNK9 inh conf inactive | Kir21 sel inactive | KCNK9 uninduced inactive
O=C(O)CN1C(=O)/C(=C\c2cccc(OCc3ccccc3F)c2)SC1=S	none | KCNK9 inh conf inactive | Kir21 sel inactive | KCNK9 uninduced inactive
N#C/C(=C/c1ccc(Sc2nc3ccccc3[nH]2)o1)c1cccc(F)c1	KCNQ1 block 13, KCNK3 inh -9.8 | KCNK9 inh conf inactive | Kir21 sel inactive | KCNK9 uninduced inactive | KCNK3 inh conf 122 | KCNK3 uninduced inactive
Clc1ccc(OCCSc2ncccn2)c2ccccc12	KCNK9 inh -8.4 | KCNK9 inh conf inactive | Kir21 sel inactive | KCNK9 uninduced 50% | KCNK3 inh conf 106 | KCNK3 uninduced inactive
Cc1ccc(Cn2ccc(NC(=O)c3noc4c3CCc3ccccc3-4)n2)cc1	none
Cc1ccc(Cl)cc1NC(=S)N(Cc1ccco1)C(C)c1cccs1 (stereo not drawn)	KCNK3 inh -11, KCNK9 inh -9.6 | KCNK9 inh conf 47% | Kir21 sel inactive | KCNK9 uninduced 37% | KCNK3 inh conf 124 | KCNK3 uninduced 0.15
Cc1[nH]c2ccc(F)cc2c1CCN(Cc1cccnc1)C(=S)Nc1ccc(F)cc1	KCNK3 inh -9.5, KCNK9 inh -9.6 | KCNK9 inh conf inactive | Kir21 sel inactive | KCNK9 uninduced 26% | KCNK3 inh conf 103 | KCNK3 uninduced inactive
COC(=O)c1ccccc1NC(=O)N1CCc2ccc(NC(=O)c3ccccn3)cc2C1	KCNK9 inh -8.3 | KCNK9 inh conf 42% | Kir21 sel inactive | KCNK9 uninduced 26% | KCNK3 inh conf 134 | KCNK3 uninduced 0.16
COc1ccc(/C(C#N)=C/c2c(-c3ccc(Cl)cc3)nc3c(C)cccn23)cc1	KCNK3 inh -10, KCNK9 inh -11 | KCNK9 inh conf 42% | Kir21 sel inactive | KCNK9 uninduced 29% | KCNK3 inh conf 101 | KCNK3 uninduced 0.15
Cc1cc(C)c2cc(CN(CC3CCCO3)C(=S)NCc3ccco3)c(=O)[nH]c2c1 (stereo not drawn)	KCNK3 inh -9.8, KCNK9 inh -9.5 | KCNK9 inh conf 29% | Kir21 sel inactive | KCNK9 uninduced 33% | KCNK3 inh conf 113 | KCNK3 uninduced inactive
CC1(C)CC(=O)CC2(C1)NCC(c1ccccc1)c1c2[nH]c2ccccc12 (stereo not drawn)	KCNK3 inh -9.3, KCNK9 inh -15 | KCNK9 inh conf 64% | Kir21 sel inactive | KCNK9 uninduced 34% | KCNK3 inh conf 99 | KCNK3 uninduced inactive
CCn1nc(C(=O)Nc2cccc3ccccc23)c(Cl)c1Cl	KCNK9 inh -10 | KCNK9 inh conf 49% | Kir21 sel inactive | KCNK9 uninduced 36% | KCNK3 inh conf 126 | KCNK3 uninduced 0.16
O=C(N/N=C/c1ccc(O)c(Br)c1)c1cc2c(ccc3ccccc32)o1	none
O=c1cc(CSc2nc(NCc3ccc(Cl)cc3)c3ccccc3n2)nc2ccc(Cl)cn12	none (no result: KCNQ1 block, KCNQ1 pot, hERG protect, Kir21 inh, KCNK9 inh)
O=C(OCC(=O)N(CCc1ccccc1)Cc1ccccc1)c1ccccc1NCCO	KCNK3 inh -9.9, KCNK9 inh -9.5 | KCNK9 inh conf 56% | Kir21 sel inactive | KCNK9 uninduced inactive | KCNK3 inh conf 95 | KCNK3 uninduced inactive
CC(C)CC(=O)Nc1c2c(nn1-c1ccc(F)cc1)CS(=O)(=O)C2	none
Cc1cc(C(=O)Nc2ccc(Cl)cc2)c(C)n1Cc1cccs1	none | KCNK9 inh conf inactive | Kir21 sel inactive | KCNK9 uninduced inactive
CSc1ccc(C(=O)C2CCCN(C(=O)c3ccsc3)C2)cc1 (stereo not drawn)	none | KCNK9 inh conf inactive | Kir21 sel inactive | KCNK9 uninduced inactive
COCCOC(=O)c1c(C)n(C)c2ccc(OC(=O)c3ccccc3F)cc12	none
COc1ccc(C(=O)NC(=S)N2CCCCC2)cc1	none
Cc1ccc(-c2csc(NC(=O)c3cccc(C)c3)c2C(=O)O)cc1	none | KCNK9 inh conf inactive | Kir21 sel inactive | KCNK9 uninduced inactive
O=C(O)c1ccc(N=Nc2c(O)[nH]c3ccccc23)cc1	none
Cc1cc(C(=O)N2CCCC(C(=O)c3ccc4ccccc4c3)C2)n(C)n1 (stereo not drawn)	none | KCNK9 inh conf inactive | Kir21 sel inactive | KCNK9 uninduced inactive
CCOC(=O)N1CCN(c2nc(-c3cccs3)nc3ccccc23)CC1	KCNK3 inh -10, KCNK9 inh -8.9 | KCNK9 inh conf inactive | Kir21 sel inactive | KCNK9 uninduced inactive | KCNK3 inh conf 104 | KCNK3 uninduced 0.15
COc1ccc2c(COC(=O)c3cccc(S(=O)(=O)NCC(C)C)c3)cc(=O)oc2c1	KCNK3 inh -11, KCNK9 inh -9.3 | KCNK9 inh conf inactive | Kir21 sel inactive | KCNK9 uninduced inactive | KCNK3 inh conf 138 | KCNK3 uninduced 0.14
Cc1oc(-c2ccccc2Cl)nc1CS(=O)(=O)CC(=O)N1CCOCC1	none
Clc1ccc(OCCn2ccnc2)c(Cl)c1	none
CCOC(=O)c1c(-c2ccccc2)csc1NC(=O)C1CCCO1 (stereo not drawn)	none
CN(c1ccccc1)S(=O)(=O)c1cccc(NC(=O)CN2CCCc3ccccc32)c1	KCNK3 inh -9.8, KCNK9 inh -11 | KCNK9 inh conf 50% | Kir21 sel inactive | KCNK9 uninduced 24% | KCNK3 inh conf 113 | KCNK3 uninduced inactive
O=C(CCCOc1ccc(Cl)cc1Cl)NN1CCOCC1	none

From PubChem
